{"source": "ChEMBL document CHEMBL1135756", "about": "“Solid phase synthesis and evaluation of Tyr-Tic-Phe-Phe(p-NHCOCH(2)Br) ([Phe(p-bromoacetamide)(4)]TIPP), a potent affinity label for delta opioid receptors” (J Med Chem, 2002)", "key": {"Mu-type opioid receptor": {"biological_target": "Mu-type opioid receptor (Rattus norvegicus, UniProt P33535)", "sequence (P33535 whole entry)": "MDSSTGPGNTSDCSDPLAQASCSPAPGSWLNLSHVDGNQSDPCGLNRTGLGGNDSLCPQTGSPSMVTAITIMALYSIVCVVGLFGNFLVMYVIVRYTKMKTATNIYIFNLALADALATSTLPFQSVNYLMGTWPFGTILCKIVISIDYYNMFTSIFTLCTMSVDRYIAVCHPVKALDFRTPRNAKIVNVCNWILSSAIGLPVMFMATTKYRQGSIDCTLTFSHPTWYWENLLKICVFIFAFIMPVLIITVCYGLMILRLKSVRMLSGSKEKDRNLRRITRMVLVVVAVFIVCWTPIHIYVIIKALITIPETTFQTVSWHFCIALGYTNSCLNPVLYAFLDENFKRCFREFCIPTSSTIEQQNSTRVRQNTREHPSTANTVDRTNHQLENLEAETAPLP", "assay": "Inhibitory activity against Opioid receptor mu 1 using [3H]DAMGO"}, "[1]": {"biological_target": "Kappa-type opioid receptor (Cavia porcellus, UniProt P41144)", "sequence (P41144 whole entry)": "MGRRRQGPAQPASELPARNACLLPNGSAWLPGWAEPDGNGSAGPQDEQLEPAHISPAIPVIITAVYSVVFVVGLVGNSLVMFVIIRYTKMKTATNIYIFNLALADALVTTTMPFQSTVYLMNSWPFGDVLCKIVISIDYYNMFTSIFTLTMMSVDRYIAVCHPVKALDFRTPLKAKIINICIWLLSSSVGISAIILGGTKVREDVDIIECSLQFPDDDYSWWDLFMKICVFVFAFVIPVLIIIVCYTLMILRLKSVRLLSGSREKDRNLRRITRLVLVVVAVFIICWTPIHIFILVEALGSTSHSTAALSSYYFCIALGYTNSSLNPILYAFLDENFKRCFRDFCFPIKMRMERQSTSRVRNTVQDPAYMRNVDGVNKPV", "assay": "Inhibitory activity against Opioid receptor kappa 1 using [3H]diprenorphine"}, "[2]": {"biological_target": "T1, Delta-type opioid receptor (Mus musculus, UniProt P32300)", "T1 sequence (P32300 whole entry)": "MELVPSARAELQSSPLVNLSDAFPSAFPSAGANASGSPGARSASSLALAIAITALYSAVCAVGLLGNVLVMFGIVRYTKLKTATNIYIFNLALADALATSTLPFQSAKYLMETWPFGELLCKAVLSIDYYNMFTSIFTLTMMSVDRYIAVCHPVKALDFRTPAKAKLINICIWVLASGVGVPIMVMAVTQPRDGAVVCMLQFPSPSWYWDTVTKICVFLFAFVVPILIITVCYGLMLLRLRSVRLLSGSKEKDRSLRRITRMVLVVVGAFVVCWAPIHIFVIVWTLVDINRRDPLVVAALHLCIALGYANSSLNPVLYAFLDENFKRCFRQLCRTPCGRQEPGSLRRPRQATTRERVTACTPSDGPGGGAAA", "assay": "Inhibitory activity against Opioid receptor delta 1 using [3H]DPDPE", "procedure,_shortened": "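Competition binding on membranes of CHO cells stably transfected with cloned δ opioid receptors, using [³H]DPDPE as radioligand under standard (equilibrium) conditions. IC50 is the mean ± SEM of 3–7 independent determinations.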"}, "[3]": {"biological_target": "T1, Delta-type opioid receptor", "assay": "Binding affinity towards Opioid receptor delta 1", "procedure,_shortened": "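Competition binding against [³H]DPDPE on membranes of CHO cells stably transfected with cloned δ opioid receptors, under standard (equilibrium) conditions. The IC₅₀ is displacement of radioligand, averaged over 3–7 independent determinations ± SEM.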"}, "[4]": {"biological_target": "Delta-type opioid receptor (Mus musculus) (UniProt P32300)", "sequence (P32300 whole entry)": "as above", "assay": "Inhibition of cyclic adenosine 3',5'-monophosphate (cAMP) formation by recombinant Opioid receptor delta 1 in adenylyl cyclase assay", "assay_type": "functional", "settings": "concentration not given here"}}, "note": "pIC50, pKi: −log10 of the molar value. Non-standard residues stand in square brackets, D forms with d. Residues, ends and D or L forms follow the SMILES beside them. *: point of attachment. Phe(4-NH2) = Nc1ccc(C[C@H](N)C(=O)O)cc1; Tic = O=C(O)[C@@H]1Cc2ccccc2CN1; BrAc = O=C(CBr)*", "data": [{"smiles": "Nc1ccc(C[C@H](NC(=O)[C@H](Cc2ccccc2)NC(=O)[C@@H]2Cc3ccccc3CN2C(=O)[C@@H](N)Cc2ccc(O)cc2)C(=O)O)cc1", "note": "(H-Y[Tic]F[Phe(4-NH2)]-OH)", "values": [{"measurement": "pIC50", "setting": "Mu-type opioid receptor", "result": "< 5.00"}, {"measurement": "pIC50", "setting": "[1]", "result": "< 5.00"}, {"measurement": "pIC50", "setting": "[2]", "result": 7.70}]}, {"smiles": "N[C@@H](Cc1ccc(O)cc1)C(=O)N1Cc2ccccc2C[C@H]1C(=O)N[C@@H](Cc1ccccc1)C(=O)N[C@@H](Cc1ccccc1)C(=O)O", "note": "(H-Y[Tic]FF-OH)", "values": [{"measurement": "pIC50", "setting": "Mu-type opioid receptor", "result": 5.00}, {"measurement": "pKi", "setting": "[3]", "result": 8.91}, {"measurement": "pIC50", "setting": "[2]", "result": 7.85}]}, {"smiles": "N[C@@H](Cc1ccc(O)cc1)C(=O)N1Cc2ccccc2C[C@H]1C(=O)N[C@@H](Cc1ccc(NC(=O)CBr)cc1)C(=O)N[C@@H](Cc1ccccc1)C(=O)O", "note": "(H-Y[Tic][Phe(4-NH2)](BrAc)F-OH)", "values": [{"measurement": "pIC50", "setting": "Mu-type opioid receptor", "result": "< 5.00"}, {"measurement": "pIC50", "setting": "[2]", "result": 7.19}]}, {"smiles": "N[C@@H](Cc1ccc(O)cc1)C(=O)N1Cc2ccccc2C[C@H]1C(=O)N[C@@H](Cc1ccccc1)C(=O)N[C@@H](Cc1ccc(NC(=O)CBr)cc1)C(=O)O", "note": "(H-Y[Tic]F[Phe(4-NH2)](BrAc)-OH)", "values": [{"measurement": "pIC50", "setting": "Mu-type opioid receptor", "result": "< 5.27"}, {"measurement": "pIC50", "setting": "[1]", "result": "< 5.00"}, {"measurement": "pIC50", "setting": "[2]", "result": 8.27}, {"measurement": "inhibition", "setting": "[4]", "result": 65, "unit": "%"}]}, {"smiles": "Nc1ccc(C[C@H](NC(=O)[C@@H]2Cc3ccccc3CN2C(=O)[C@@H](N)Cc2ccc(O)cc2)C(=O)N[C@@H](Cc2ccccc2)C(=O)O)cc1", "note": "(H-Y[Tic][Phe(4-NH2)]F-OH)", "values": [{"measurement": "pIC50", "setting": "Mu-type opioid receptor", "result": "< 5.00"}, {"measurement": "pIC50", "setting": "[2]", "result": 7.44}]}]}
